In the EternaBench riboswitch data:

Tested on: MS2 coat protein
Assay: apparent Kd, MS2 coat protein; higher = weaker binding; RNA-MaP array; tryptophan 2.4 mM where present
Procedure, shortened: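 Green signal from SNAP-549-labelled MS2 coat protein was normalised to red-channel RNA signal and to the median Fmax of control clusters. The protein was titrated from 0.7 or 1.5 nM, doubling to 3 µM, without and then with constant ligand, over designs transcribed by stalled E. coli RNA polymerase on Illumina sequencing-chip clusters, in 100 mM Tris-HCl pH 7.5, 80 mM KCl, 4 mM MgCl2, BSA, DTT, yeast tRNA and Tween-20. The apparent Kd is the median of filtered per-cluster binding-curve fits.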

[1] = designed as: OFF switch for tryptophan, no ligand
[2] = ligand present: tryptophan, designed as: OFF switch for tryptophan
[3] = designed as: ON switch for tryptophan, no ligand
[4] = ligand present: tryptophan, designed as: ON switch for tryptophan

Row | Sequence | apparent Kd [1] [nM] | apparent Kd [2] [nM] | apparent Kd [3] [nM] | apparent Kd [4] [nM]
1 | GUGUUAUGGUCGGCCGCCACUCUGACAUGAGGAUCACCCAUGUUGUACAUGAGGAUCACCCAUGUGAGGACCGGGACACGUGCGA | 401 | 442 |  | 
2 | AGAUUCGACACGGCCGCCACUCGUGGUGGAUUACCUAGUGUCGAACAUGAGGAUCACCCAUGUACGAGGACCGGGUGUUGAGUCU | 75 | 200 |  | 
3 | GUCCAAAGGUCGGCCGCCACUGUAGAGUGUGUUCUUUCACAUGAGGAUCACCCAUGUUGUUAUUAUAGGACCGGGAUUGUAGGAC | 20.4 | 28.1 |  | 
4 | ACCUGCGUUUGUUUCUUUCUGACGCAGGUUCGAGGACCGGUACGGCCGCCACUCGGACAUGAGGAUCACCCAUGUUUGAAAUGGG | 253 | 227 |  | 
5 | UGUCAUGGAAACAUGACUGGUUCUACCGGUCGAGGACCGGUACGGCCGCCACUCGAUUGGUGGCACAUGAGGAUCACCCAUGUUA |  |  | 28.2 | 30
6 | UAUCUACAUGAAUAGGUUAUUCGAUUAUUUCGAGGACCGGUACGGCCGCCACUCGUUAACAUAUACAUGAGGAUCACCCAUGUUA |  |  | 16.9 | 15.9
7 | CUAAUUAAAUCGGCCGCCACUUACUCAUGAGGUAACAACAUGAGGAUCACCCAUGUUUGAGGAUCAAGGACCGGGAUUUAAUUAG |  |  | 28.9 | 18.2
8 | GAGUAGUAGACGGCCGCCACUAAACAUGAGGAUCACCCAUGUAGUGAUCCGUUACCUAGCGUAGAUAGGACCGGGUCAGAUAGUA | 26 | 29.2 |  | 
9 | GCAUCCUAGUCGGCCGCCACUGCAACAUGAGGAUCACCCAUGUCUGUAUGUGAUCCAUGCAGUAGCAGGACCGGGACUAGGAUGC |  |  | 501 | 130
10 | CUGCCUGCCUCACAUGAGGAUCACCCAUGUCGAGGACCGGUACGGCCGCCACUCGUCGUCGGUAAUACAGGCAUUGAAUAAUAUA | 10.3 | 37.5 |  | 
11 | CCUAUGCAGUCGGCCGCCACUGAGUCCUCAAUAAUAAAUUAAUAAACAUGAGGAUCACCCAUGUACAGGACCGGGACUGUAUAGG | 314 | 373 |  | 
12 | UACAUGAGGAUCACCCAUGUAUUGCCGGUACGAGGACCGGUACGGCCGCCACUCGGAGCAUGAGGAUCACCCAUGUGCUGCUAUG |  |  | 66.2 | 51.8
13 | CUAUGUAUAUAUGCGAAAGCUACGUGUUGACGAGGACCGGUACGGCCGCCACUCGACAUGAGGAUCACCCAUGUAAUAUAUAUAG |  |  | 200 | 62.7
14 | GCAUCCUAGUCGGCCGCCACUGCAUGUAGGCAGUGCUGCUACAAACAUGAGGAUCACCCAUGUAGCAGGACCGGGACUAGGAUGC |  |  | 15 | 13.1
